Drawing on ChEMBL document CHEMBL1125894, “Dual-action cephalosporins: cephalosporin 3'-quaternary ammonium quinolones” (1991), this text covers MIC and Concentration for three compounds.

The structures appear in SMILES notation. Converted amounts (≈) assume the structure as drawn.

By MIC is commonly meant the lowest concentration found to suppress growth.

In assay [1] the test system is Pseudomonas aeruginosa. The assay is described as follows: In vitro antibacterial activity against Pseudomonas aeruginosa 5712. Format: functional. A digest of the protocol:
(§1)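 Serial 2-fold dilutions in the NCCLS broth microdilution method for aerobic nonfastidious organisms, with an 18-h incubation. The value is reported as the minimum inhibitory concentration (MIC).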

In assay [2] the test system is Streptococcus pyogenes. The assay is described as follows: In vitro antibacterial activity against Streptococcus pyogenes 4. The format is functional. A digest of the protocol: (§2)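 Broth macrodilution with serial 2-fold dilutions in cation-supplemented Mueller-Hinton broth containing 10% goat serum. The value is reported as the MIC.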
In assay [3] the test system is Serratia marcescens. Description: In vitro antibacterial activity against Serratia marcescens SM. Format: functional. The gist of the method: as §1
For assay [4], the system named is Enterobacter cloacae. The assay is described as follows: In vitro antibacterial activity against Enterobacter cloacae 5699. The format is functional. The gist of the method:
as §1

The subject of assay [5] is Enterobacter cloacae. Description: In vitro antibacterial activity against Enterobacter cloacae P99. Format: functional. A digest of the protocol:
as §1

The test system of assay [6] is Staphylococcus aureus. The assay is described as follows: In vitro antibacterial activity against Staphylococcus aureus Smith(MS). Format: functional. The gist of the method: (§3)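 Staphylococci were tested by the standard agar dilution procedure using serial 2-fold dilutions of agent. The value is reported as the MIC.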
Assay [7] deals with Streptococcus pneumoniae. The assay is described as follows: In vitro antibacterial activity against Streptococcus pneumoniae 6301. Format: functional. The gist of the method: as §2
Assay [8] has as its system Citrobacter freundii. Description: In vitro antibacterial activity against Citrobacter freundii BS 16. Format: functional. A digest of the protocol: as §1
Assay [9] concerns Staphylococcus aureus. The assay is described as follows: In vitro antibacterial activity against Staphylococcus aureus 95(MR). Format: functional. A digest of the protocol:
as §3

Assay [10] concerns Escherichia coli. The assay is described as follows: In vitro antibacterial activity against Escherichia coli 257. Format: functional. A digest of the protocol: as §1
Assay [11] has as its system Klebsiella pneumoniae. Description: In vitro antibacterial activity against Klebsiella pneumoniae A. Format: functional. The gist of the method: as §1
Assay [12] deals with T1, Penicillin-binding protein 1B (Escherichia coli K-12) (UniProt P02919).
T1 sequence (whole entry): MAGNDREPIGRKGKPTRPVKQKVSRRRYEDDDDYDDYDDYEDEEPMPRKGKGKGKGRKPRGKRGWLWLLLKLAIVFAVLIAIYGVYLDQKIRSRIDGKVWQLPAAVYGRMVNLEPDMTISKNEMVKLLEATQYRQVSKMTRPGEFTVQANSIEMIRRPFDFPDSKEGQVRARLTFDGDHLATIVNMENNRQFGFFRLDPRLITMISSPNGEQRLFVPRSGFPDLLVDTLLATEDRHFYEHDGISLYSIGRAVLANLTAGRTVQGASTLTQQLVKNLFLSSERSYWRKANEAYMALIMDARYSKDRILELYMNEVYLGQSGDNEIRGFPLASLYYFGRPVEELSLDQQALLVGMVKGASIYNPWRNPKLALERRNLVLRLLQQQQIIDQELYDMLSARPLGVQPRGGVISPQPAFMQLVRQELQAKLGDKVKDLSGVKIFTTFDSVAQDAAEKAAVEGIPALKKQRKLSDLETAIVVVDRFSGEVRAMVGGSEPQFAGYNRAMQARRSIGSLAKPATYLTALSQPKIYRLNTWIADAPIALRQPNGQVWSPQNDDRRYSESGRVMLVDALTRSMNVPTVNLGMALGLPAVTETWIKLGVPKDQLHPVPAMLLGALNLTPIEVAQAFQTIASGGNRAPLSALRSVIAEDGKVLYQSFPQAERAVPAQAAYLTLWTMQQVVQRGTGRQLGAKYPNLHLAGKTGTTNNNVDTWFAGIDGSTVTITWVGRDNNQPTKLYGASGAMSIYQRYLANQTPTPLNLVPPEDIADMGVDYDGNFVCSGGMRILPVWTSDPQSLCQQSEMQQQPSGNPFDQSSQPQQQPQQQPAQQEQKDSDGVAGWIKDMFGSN
The assay is described as follows: Concentration required for 90% inhibition against 90 kDa penicillin-binding protein 1b binding using [14C]-Pen G as the radioligand. The gist of the method: (§4)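 Solubilized membranes from sonicated E. coli DC-0 were used. PBP binding was measured as inhibition of [14C]penicillin G binding to each PBP.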

Assay [13] deals with T2, Penicillin-binding protein 1A (Escherichia coli K-12) (UniProt P02918).
T2 sequence (whole entry): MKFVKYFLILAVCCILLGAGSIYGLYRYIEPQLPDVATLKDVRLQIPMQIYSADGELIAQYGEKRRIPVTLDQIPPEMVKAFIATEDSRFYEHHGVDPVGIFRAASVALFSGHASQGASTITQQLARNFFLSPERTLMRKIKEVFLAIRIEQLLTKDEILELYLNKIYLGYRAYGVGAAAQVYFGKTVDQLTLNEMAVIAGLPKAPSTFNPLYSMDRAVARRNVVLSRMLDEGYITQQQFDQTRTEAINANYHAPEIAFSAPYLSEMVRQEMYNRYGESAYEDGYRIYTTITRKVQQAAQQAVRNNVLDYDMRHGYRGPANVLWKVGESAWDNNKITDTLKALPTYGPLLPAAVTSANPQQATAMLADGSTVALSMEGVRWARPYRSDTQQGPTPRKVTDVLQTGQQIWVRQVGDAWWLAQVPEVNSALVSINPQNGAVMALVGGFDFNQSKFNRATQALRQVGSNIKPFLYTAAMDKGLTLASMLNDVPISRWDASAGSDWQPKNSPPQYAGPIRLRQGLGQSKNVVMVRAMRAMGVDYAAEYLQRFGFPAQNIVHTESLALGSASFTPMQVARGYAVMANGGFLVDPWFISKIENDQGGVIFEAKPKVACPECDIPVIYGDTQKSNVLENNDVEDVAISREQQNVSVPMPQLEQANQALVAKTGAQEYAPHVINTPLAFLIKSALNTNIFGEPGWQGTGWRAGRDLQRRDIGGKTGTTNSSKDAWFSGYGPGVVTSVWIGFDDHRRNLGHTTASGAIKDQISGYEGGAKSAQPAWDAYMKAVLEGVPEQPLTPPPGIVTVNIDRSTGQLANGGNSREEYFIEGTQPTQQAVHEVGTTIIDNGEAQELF
Description: Concentration required for 90% inhibition against 90 kDa penicillin-binding protein 1a binding using [14C]-Pen G as the radioligand. A digest of the protocol: as §4

Assay [14] concerns Escherichia coli. Description: Antibacterial activity against Escherichia coli DC-O. The format is functional. A digest of the protocol: as §1
Assay [15] deals with Escherichia coli. The assay is described as follows: Concentration required for 90% inhibition against 60 kDa penicillin-binding protein 3 binding using [14C]-Pen G as the radioligand. The gist of the method:
as §4

Assay [16] concerns the target T3, Peptidoglycan D,D-transpeptidase MrdA (Escherichia coli K-12) (UniProt P0AD65).
T3 sequence (whole entry): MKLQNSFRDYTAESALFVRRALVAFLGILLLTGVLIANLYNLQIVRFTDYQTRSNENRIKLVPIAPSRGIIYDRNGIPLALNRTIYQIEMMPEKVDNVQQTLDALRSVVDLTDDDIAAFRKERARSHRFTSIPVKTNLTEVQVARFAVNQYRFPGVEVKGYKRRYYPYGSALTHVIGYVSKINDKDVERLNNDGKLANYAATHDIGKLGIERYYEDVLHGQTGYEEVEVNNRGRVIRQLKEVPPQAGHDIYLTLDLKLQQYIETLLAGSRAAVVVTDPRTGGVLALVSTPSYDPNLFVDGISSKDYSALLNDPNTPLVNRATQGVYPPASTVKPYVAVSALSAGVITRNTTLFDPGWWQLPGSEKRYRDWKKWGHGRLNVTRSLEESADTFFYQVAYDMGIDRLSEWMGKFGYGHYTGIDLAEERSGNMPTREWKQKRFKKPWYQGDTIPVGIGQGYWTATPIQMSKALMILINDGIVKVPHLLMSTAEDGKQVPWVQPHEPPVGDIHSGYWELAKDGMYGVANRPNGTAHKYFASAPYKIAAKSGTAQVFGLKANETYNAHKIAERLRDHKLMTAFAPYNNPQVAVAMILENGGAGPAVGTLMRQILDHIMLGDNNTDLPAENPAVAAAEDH
The assay is described as follows: Concentration required for 90% inhibition against 66 kDa penicillin-binding protein 2 binding using [14C]-Pen G as the radioligand. The gist of the method:
as §4

On to `C[N+]1(CC2=C(C(=O)[O-])N3C(=O)[C@@H](NC(=O)COc4ccccc4)[C@H]3SC2)CCN(c2ccccc2)CC1`, for which the MIC in assay [1] was above 128 µg/mL; in assay [2], 0.031 µg/mL (≈ 0.0593 µM); in assay [3], above 128 µg/mL; in assay [4] it was 64 µg/mL (≈ 122 µM); in [5], above 128 µg/mL; in [6], 0.063 µg/mL (≈ 0.121 µM). Moreover, the MIC was 0.125 µg/mL (≈ 0.239 µM) in assay [7]; above 128 µg/mL in [8]; 128 µg/mL (≈ 245 µM) in assay [9]; 32 µg/mL (≈ 61.2 µM) in assay [10]; 32 µg/mL (≈ 61.2 µM) in assay [11].
For `CCn1cc(C(=O)O)c(=O)c2cc(F)c(N3CC[N+](C)(CC4=C(C(=O)[O-])N5C(=O)[C@@H](NC(=O)/C(=N\OC)c6csc(N)n6)[C@H]5SC4)CC3)cc21`, the MIC in assay [1] worked out at 64 µg/mL (≈ 87.8 µM); in assay [2] it was 0.125 µg/mL (≈ 0.172 µM); in assay [3], 1 µg/mL (≈ 1.37 µM); in [4] it was 1 µg/mL (≈ 1.37 µM); in assay [5] it was 1 µg/mL (≈ 1.37 µM); in assay [6], 2 µg/mL (≈ 2.74 µM). Also, the MIC is 0.063 µg/mL (≈ 0.0864 µM) in assay [7]; 4 µg/mL (≈ 5.49 µM) in [8]; 4 µg/mL (≈ 5.49 µM) in [9]; 0.5 µg/mL (≈ 0.686 µM) in [10]; 1 µg/mL (≈ 1.37 µM) in assay [11].
With `CO/N=C(\C(=O)N[C@@H]1C(=O)N2C(C(=O)O)=C(COC(=O)c3cn(CCF)c4c(F)c(N5CCN(C)CC5)c(F)cc4c3=O)CS[C@H]12)c1csc(N)n1`, the MIC was 16 µg/mL (≈ 20.9 µM) in assay [1]; below 0.008 µg/mL in assay [2]; 0.125 µg/mL (≈ 0.163 µM) in assay [3]; 0.25 µg/mL (≈ 0.327 µM) in assay [4]; 0.125 µg/mL (≈ 0.163 µM) in [5]; 1 µg/mL (≈ 1.31 µM) in assay [6]. In addition, the minimal inhibitory concentration (MIC) in [7] is below 0.008 µg/mL; in [8], 0.25 µg/mL (≈ 0.327 µM); in [14] it was 0.12 µg/mL (≈ 0.157 µM); in assay [9], 1 µg/mL (≈ 1.31 µM); in [10], 0.063 µg/mL (≈ 0.0824 µM); in [11] it was 0.125 µg/mL (≈ 0.163 µM). The Concentration in [12] is 2 µg/mL; in assay [13], 0.1 µg/mL; in assay [15] it was 0.1 µg/mL; in [16], 100 µg/mL.
